Test [1] concerns Staphylococcus aureus. As to the kind of experiment: Antibacterial activity against methicillin resistant Staphylococcus aureus infected in C57BL/6J mouse model of peritonitis assessed as mouse survival at 10 mg/kg, ip administered at 1 and 5 hrs post infection. It counts as functional, organism-based. Summed up:
(§1)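 Female C57BL/6J mice infected intraperitoneally with 1.5–2.0 × 10^7 CFU MRSA in 5% w/v hog gastric mucin; n = 5 per group; intraperitoneal treatment at 10 mg/kg at 1 and 5 h post-infection; vancomycin 10 mg/kg as control; survival and kidney bacterial load recorded.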

In test [2] the target is T1, 3-oxoacyl-[acyl-carrier-protein] synthase 2 (Staphylococcus aureus) (UniProt Q5TKS0).
T1 sequence (whole entry): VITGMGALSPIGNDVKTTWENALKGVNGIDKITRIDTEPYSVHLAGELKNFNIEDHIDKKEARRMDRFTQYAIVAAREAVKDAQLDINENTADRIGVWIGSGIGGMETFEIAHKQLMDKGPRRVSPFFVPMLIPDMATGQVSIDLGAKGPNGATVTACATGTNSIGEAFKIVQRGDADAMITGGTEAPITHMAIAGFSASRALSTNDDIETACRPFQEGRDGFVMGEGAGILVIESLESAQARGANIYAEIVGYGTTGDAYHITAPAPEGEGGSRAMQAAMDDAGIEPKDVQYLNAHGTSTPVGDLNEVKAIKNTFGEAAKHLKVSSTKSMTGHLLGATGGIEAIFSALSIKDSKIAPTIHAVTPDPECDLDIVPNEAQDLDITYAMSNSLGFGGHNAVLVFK
As to the kind of experiment: Binding affinity to His6-tagged Staphylococcus aureus FabF expressed in Escherichia coli BL21 (DE3) assessed as decrease in melting temperature at 10 uM by SYPRO orange based differential scanning fluorimetry. Put shortly: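 S. aureus FabF melting curves were measured by DSF in 20 mM HEPES, 180 mM NaCl, pH 7.5, a buffer selected by screening seven buffers. ΔTm was derived from the melting-temperature shift caused by ligand; n = 4.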

The test system of test [3] is Staphylococcus aureus. As to the kind of experiment: Antibacterial activity against Staphylococcus aureus ATCC 29213 assessed as inhibition of bacterial growth measured after 16 hrs by agar plate dilution method. It counts as functional. Summed up:
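MIC determined by plate dilution against the reference strain; values from at least two independent experiments.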

Test [4] relates to Staphylococcus aureus. As to the kind of experiment: Antibacterial activity against methicillin sensitive Staphylococcus aureus assessed as inhibition of bacterial growth measured after 16 hrs by agar plate dilution method. It counts as functional. Put shortly:
(§2)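 Clinical MSSA and MRSA strains isolated from local hospitals; MIC determined by plate dilution; data from at least two independent experiments.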

The test system of test [5] is Escherichia coli. Description: Binding affinity to His6-tagged Escherichia coli FabH expressed in Escherichia coli BL21 (DE3) assessed as decrease in melting temperature at 10 uM by SYPRO orange based differential scanning fluorimetry. Summed up:
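Purified E. coli FabH melting curves were recorded with and without ligand by thermal-shift fluorometry in 1.0 M Tris-HCl, pH 6.8, a buffer chosen from seven screened. ΔTm was taken from the Tm shift; n = 4.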
Background: DSF heats the sample and reads unfolding from a dye or from intrinsic fluorescence.

For test [6], the system named is Staphylococcus aureus. As to the kind of experiment: Antibacterial activity against methicillin resistant Staphylococcus aureus assessed as inhibition of bacterial growth measured after 16 hrs by agar plate dilution method. It is filed as functional. Put shortly: as §2
Test [7] concerns Escherichia coli. As to the kind of experiment: Antibacterial activity against Escherichia coli harboring delta tolC mutant assessed as inhibition of bacterial growth measured after 16 hrs by agar plate dilution method. It is filed as functional.
The subject of another test is Enterococcus faecalis. Description: Antibacterial activity against Enterococcus faecalis ATCC 29212 assessed as inhibition of bacterial growth measured after 16 hrs by agar plate dilution method. It counts as functional.
The subject of test [8] is Staphylococcus aureus. Description: Inhibition of Staphylococcus aureus FabH A81V/A111T mutant assessed as bacterial growth inhibition measured after 18 hrs by resazurin dye based broth dilution assay. Put shortly:
(§3)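 S. aureus strains carrying point mutations in the FabH active site; MIC determined by broth dilution; data from at least two independent experiments.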

The test system of test [9] is Staphylococcus aureus. Description: Inhibition of Staphylococcus aureus FabH A81V mutant assessed as bacterial growth inhibition measured after 18 hrs by resazurin dye based broth dilution assay. Summed up:
as §3
In general terms: Alamar Blue is a resazurin reagent that responds to reducing activity.

Test [10] has as its system Staphylococcus aureus. As to the kind of experiment: Antibacterial activity against methicillin resistant Staphylococcus aureus infected in C57BL/6J mouse model of peritonitis assessed as mouse survival when infected with 2.5x10^7 CFU bacteria at 10 mg/kg, ip administered at 1 and 5 hrs post infection. It counts as functional, organism-based. Summed up: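 Female C57BL/6J mice given a higher intraperitoneal MRSA inoculum of 2.5 × 10^7 CFU; intraperitoneal treatment at 1 and 5 h post-infection; survival recorded.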

The subject of test [11] is Staphylococcus aureus. Description: Antibacterial activity against methicillin resistant Staphylococcus aureus assessed as inhibition of bacterial growth measured after 18 hrs in presence of 10% human serum by resazurin dye based broth dilution assay. It is filed as functional.
For test [12], the system named is Staphylococcus aureus. Description: Antibacterial activity against methicillin resistant Staphylococcus aureus infected in C57BL/6J mouse model of peritonitis assessed as mouse survival by measuring number of mouse at 10 mg/kg, ip administered at 1 and 5 hrs post infection relative to control. It is filed as functional. Put shortly: as §1
Test [13] relates to Staphylococcus aureus. As to the kind of experiment: Antibacterial activity against methicillin resistant Staphylococcus aureus infected in C57BL/6J mouse model of peritonitis assessed as bacterial load in kidney at 10 mg/kg, ip administered at 1 and 5 hrs post infection. It is filed as functional, organism-based. Summed up: as §1
Test [14] has as its system Staphylococcus aureus. Description: Antibacterial activity against methicillin, fusidic-acid, macrolide resistant and lincomycin, telithromycin, cipro-bay susceptible Staphylococcus aureus assessed as bacterial growth inhibition. It counts as functional.
Test [15] concerns Staphylococcus aureus. Description: Antibacterial activity against methicillin resistant and macrolide, lincomycin, telithromycin, cipro-bay susceptible Staphylococcus aureus assessed as bacterial growth inhibition. It is filed as functional.
Test [16] has as its system Staphylococcus aureus. Description: Antibacterial activity against methicillin, macrolide, lincomycin, telithromycin, cipro-bay resistant Staphylococcus aureus assessed as bacterial growth inhibition. It is filed as functional.
Test [17] concerns Staphylococcus aureus. As to the kind of experiment: Antibacterial activity against macrolide, lincomycin, telithromycin resistant and cipro-bay susceptible, methicillin-resistant Staphylococcus aureus assessed as bacterial growth inhibition. It counts as functional.
A short description of test [18]: Inhibition of Staphylococcus aureus FabB/FabF.
For test [19], the system named is Escherichia coli. Description: Binding affinity to His6-tagged Escherichia coli FabF C163Q mutant expressed in Escherichia coli BL21 (DE3) assessed as stoichiometry ratio measured after 200 sec by isothermal titration calorimetry. Summed up: (§4)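 Ligands were dissolved in PBS (10 mM, pH 7.4) and titrated into E. coli FabF(C163Q) in the same buffer. Protein was at 12 or 14 μM and ligand at 250 μM. Thermodynamic parameters (ΔH, ΔS, ΔG, Kd, n) were calculated from the heat of binding. Runs were done at least three times; one representative run was used.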
(In general: Isothermal titration calorimetry measures the heat released or taken up as one component is titrated into another.)

The nature of test [20]: Binding affinity to His6-tagged Escherichia coli FabF C163Q mutant expressed in Escherichia coli BL21 (DE3) assessed as binding constant measured after 200 sec by isothermal titration calorimetry. Put shortly: as §4
Test [21] concerns Escherichia coli. Description: Binding affinity to His6-tagged Escherichia coli FabF C163Q mutant expressed in Escherichia coli BL21 (DE3) assessed as change in entropy measured after 200 sec by isothermal titration calorimetry. Summed up: as §4
Test [22] has as its system Escherichia coli. As to the kind of experiment: Binding affinity to His6-tagged Escherichia coli FabF C163Q mutant expressed in Escherichia coli BL21 (DE3) assessed as change in enthalpy measured after 200 sec by isothermal titration calorimetry. Put shortly: as §4
Test [23] has as its system Escherichia coli. Description: Binding affinity to His6-tagged Escherichia coli FabF C163Q mutant expressed in Escherichia coli BL21 (DE3) assessed Gibbs free energy change measured after 200 sec by isothermal titration calorimetry. Summed up: as §4
The nature of test [24]: Inhibition of Staphylococcus aureus FabH.

Values after ≈ are worked out from the molar mass of the structure shown. Active and inactive are the calls of the source. The rule behind the calls is not given here. Some results are limits rather than exact numbers.

Consider `C=C1C[C@]23C=C(SC4CCCCC4)C(=O)[C@@](C)(CCC(=O)Nc4c(O)ccc(C(=O)O)c4O)[C@@H]2C[C@H]1CC3`, for which the outcome with Staphylococcus aureus [1] was inactive. The outcome (in [2]; in the test on Escherichia coli [5]) was Active. Also, the MIC in the test with Staphylococcus aureus [3], with Staphylococcus aureus [4] and in the test with Staphylococcus aureus [6] was 2 µg/mL (≈ 3.71 µM) throughout.
On to `C=C1C[C@]23C=C(Sc4ccoc4C)C(=O)[C@@](C)(CCC(=O)Nc4c(O)ccc(C(=O)O)c4O)[C@@H]2CC1CC3` (single isomer, unassigned), for which the MIC in the test with Escherichia coli [7] is over 32 µg/mL; in the test with Enterococcus faecalis, 2 µg/mL (≈ 3.72 µM); in the test on Staphylococcus aureus [3], 2 µg/mL (≈ 3.72 µM); in the test with Staphylococcus aureus [4] it was 1 µg/mL (≈ 1.86 µM); with Staphylococcus aureus [8], 8 µg/mL (≈ 14.9 µM); in the test with Staphylococcus aureus [6], 1 µg/mL (≈ 1.86 µM). The MIC in the test on Staphylococcus aureus [9] turned out to be 8 µg/mL (≈ 14.9 µM); in the test with Staphylococcus aureus [11], 16 µg/mL. Also, the outcome (in test [2]; in the test on Escherichia coli [5]) was Active. Besides, in the test with Staphylococcus aureus [10], the result was inactive.
Turning to `C=C1C[C@]23C=C(SCc4ccccc4)C(=O)[C@@](C)(CCC(=O)Nc4c(O)ccc(C(=O)O)c4O)[C@@H]2CC1CC3` (single isomer, unassigned), the MIC in the test on Escherichia coli [7] is over 32 µg/mL; with Enterococcus faecalis, 2 µg/mL (≈ 3.65 µM); in the test with Staphylococcus aureus [3], 2 µg/mL (≈ 3.65 µM); with Staphylococcus aureus [4] it was 1 µg/mL (≈ 1.83 µM); with Staphylococcus aureus [8], 4 µg/mL (≈ 7.3 µM); in the test with Staphylococcus aureus [6], 1 µg/mL (≈ 1.83 µM). Also, the MIC came to 8 µg/mL (≈ 14.6 µM) in the test on Staphylococcus aureus [9] and 16 µg/mL in the test on Staphylococcus aureus [11]. The outcome (in test [2]; in the test on Escherichia coli [5]) was Active. For the same molecule, the outcome in the test on Staphylococcus aureus [10] was inactive.
Consider `C=CCSC1=C[C@]23CCC(C[C@H]2[C@](C)(CCC(=O)Nc2c(O)ccc(C(=O)O)c2O)C1=O)C(=C)C3` (single isomer, unassigned), for which the result (in test [2]; in the test with Staphylococcus aureus [13]; in the test with Escherichia coli [5]) was Active. Moreover, the MIC with Staphylococcus aureus [3] was 2 µg/mL (≈ 4.02 µM); in the test with Staphylococcus aureus [4], 1 µg/mL (≈ 2.01 µM); in the test on Staphylococcus aureus [6], 1 µg/mL (≈ 2.01 µM). The Activity with Staphylococcus aureus [12] was found to be 80%.
For `C=C1[C@H]2CC[C@@]3(C=CC(=O)[C@@](C)(CCC(=O)Nc4c(O)ccc(C(=O)O)c4O)[C@@H]3C2)[C@H]1O` [PLATENCIN A3], the MIC in the test on Staphylococcus aureus [14], in the test on Staphylococcus aureus [15], with Staphylococcus aureus [16] and with Staphylococcus aureus [17] was 8 µg/mL (≈ 18.1 µM) each time.
The term IC50 denotes the midpoint of a concentration-inhibition curve. As usually defined, the Kd is a measure of binding affinity in units of concentration. On to `C=C1C[C@@]23C=CC(=O)[C@@](C)(CCC(=O)Nc4c(O)ccc(C(=O)O)c4O)[C@@H]2C[C@@H]1CC3` [PLATENCIN], for which the outcome (with Staphylococcus aureus [1]; in [2]; in the test on Staphylococcus aureus [13]; in the test on Escherichia coli [5]) was Active. For the same molecule, the MIC came to 4 µg/mL (≈ 9.4 µM) in the test on Escherichia coli [7]; 2 µg/mL (≈ 4.7 µM) with Enterococcus faecalis; 1 µg/mL (≈ 2.35 µM) with Staphylococcus aureus [3]; 1 µg/mL (≈ 2.35 µM) in the test on Staphylococcus aureus [4]; 32 µg/mL (≈ 75.2 µM) in the test with Staphylococcus aureus [8]; 1 µg/mL (≈ 2.35 µM) in the test with Staphylococcus aureus [6]. Also, the MIC was over 32 µg/mL with Staphylococcus aureus [9] and 8 µg/mL in the test with Staphylococcus aureus [11]. Further, the IC50 in [18] amounted to 4.6 µM; in test [24], 9.2 µM. The Ratio in the test with Escherichia coli [19] stood at 1.12. Moreover, in [20], the Kd was 0.027 µM. The -TdeltaS in the test on Escherichia coli [21] was -7.44 kcal/mol. Moreover, the outcome in the test with Staphylococcus aureus [10] was inactive. Besides, in the test with Escherichia coli [22], the deltaH was -2.84 kcal/mol. The deltaG with Escherichia coli [23] is -10.3 kcal/mol.

The values above are taken from ChEMBL document CHEMBL4765495, “Semisynthesis and Biological Evaluation of Platencin Thioether Derivatives: Dual FabF and FabH Inhibitors against MRSA” (ACS Med Chem Lett, 2021).
